p-CIP stab down – p/CIP-EGFP fusion destabilizers, primary screen, fluorescence, F442A cells; Q05BA5; 16 h; decrease of EGFP signal, % at 10 µM; 290,000 compounds, 0.01% hits; AID 1984, 2009;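 active = EGFP signal decrease of at least 30% at 10 µM or well 3 SD below plate mean, unless failing retest; inactive = the rest, including hits failing retest or dose response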
Target sequence (Q05BA5 1-1403): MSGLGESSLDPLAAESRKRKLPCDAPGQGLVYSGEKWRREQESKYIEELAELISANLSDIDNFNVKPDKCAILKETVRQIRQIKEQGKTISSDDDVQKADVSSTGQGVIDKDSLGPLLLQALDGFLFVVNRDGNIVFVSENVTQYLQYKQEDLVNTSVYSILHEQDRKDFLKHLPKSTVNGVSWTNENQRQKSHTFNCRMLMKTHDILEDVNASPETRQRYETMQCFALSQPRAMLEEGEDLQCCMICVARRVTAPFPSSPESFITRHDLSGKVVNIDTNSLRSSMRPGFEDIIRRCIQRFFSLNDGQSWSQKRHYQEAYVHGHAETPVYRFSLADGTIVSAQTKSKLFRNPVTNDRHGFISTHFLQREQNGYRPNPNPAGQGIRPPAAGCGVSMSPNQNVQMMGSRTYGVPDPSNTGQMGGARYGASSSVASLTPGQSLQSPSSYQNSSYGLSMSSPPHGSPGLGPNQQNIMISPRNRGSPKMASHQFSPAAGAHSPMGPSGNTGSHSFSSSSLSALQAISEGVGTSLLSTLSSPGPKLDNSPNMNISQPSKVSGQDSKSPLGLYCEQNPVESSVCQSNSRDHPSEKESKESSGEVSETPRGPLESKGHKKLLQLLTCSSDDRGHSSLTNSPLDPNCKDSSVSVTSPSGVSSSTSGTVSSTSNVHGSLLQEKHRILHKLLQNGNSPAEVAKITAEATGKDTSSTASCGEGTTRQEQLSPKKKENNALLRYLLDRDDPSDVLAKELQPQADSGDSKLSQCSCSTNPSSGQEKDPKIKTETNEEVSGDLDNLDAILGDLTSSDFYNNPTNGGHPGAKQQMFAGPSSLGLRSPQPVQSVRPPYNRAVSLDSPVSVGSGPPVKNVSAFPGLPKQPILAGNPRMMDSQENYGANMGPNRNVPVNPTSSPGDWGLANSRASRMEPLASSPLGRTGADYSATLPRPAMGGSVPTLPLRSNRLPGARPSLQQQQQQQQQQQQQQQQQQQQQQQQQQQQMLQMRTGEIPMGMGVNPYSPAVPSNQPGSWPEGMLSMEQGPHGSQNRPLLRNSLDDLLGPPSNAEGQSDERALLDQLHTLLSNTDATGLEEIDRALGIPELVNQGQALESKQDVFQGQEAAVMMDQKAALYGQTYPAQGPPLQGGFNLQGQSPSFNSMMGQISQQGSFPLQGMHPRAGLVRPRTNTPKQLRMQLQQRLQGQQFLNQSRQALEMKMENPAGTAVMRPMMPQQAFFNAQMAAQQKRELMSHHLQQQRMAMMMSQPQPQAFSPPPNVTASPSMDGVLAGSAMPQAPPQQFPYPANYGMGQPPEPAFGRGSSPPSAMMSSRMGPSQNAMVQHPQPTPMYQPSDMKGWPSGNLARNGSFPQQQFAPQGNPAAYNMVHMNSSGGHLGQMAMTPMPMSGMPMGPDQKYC
SKN-1 block – suppressors of acrylamide-induced Pgst-4::GFP reporter in worms, primary screen, SKN-1 inhibitor project, whole organism, uHTS, GFP/RFP fluorescence ratio, strain VP596; C. elegans VP596 Pgst-4::GFP/RFP ratio, 24 h; inhibition, % at 21.8 µM; 360,000 compounds, 0.49% hits; AID 624304, 2012;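 active = interference check ratio from 0.5 to 1.5 plus GFP to RFP signal ratio inhibition reaching or exceeding a fixed threshold, cut at about 30% in these data, passing the limit was not always enough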
MsrA inh – bovine MsrA enzyme inhibitors, primary screen, biochemical, absorbance, HTS; purified bovine MsrA, absorbance read-out; 360,000 compounds, 0.75% hits; Methionine sulfoxide reductase A (Bos taurus); inhibition, % at 15.5 µM; in the data active = inhibition above about 4.5%;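 note: 0% = vehicle wells with enzyme and 100% = reference inhibitor wells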
MsrA act – bovine MsrA enzyme activators, primary screen, biochemical, absorbance, HTS; Methionine sulfoxide reductase A (Bos taurus); purified bovine MsrA, absorbance read-out; activation, % at 10.6 µM; 360,000 compounds, 0.3% hits; in the data active = activation above about 7.5%;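 note: 0% = vehicle and 100% = reference activator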
MT1-MMP act inh – blockers of MT1-MMP proenzyme processing, primary screen, HT1080 RFP-PRO-GFP cells, GFP/RFP fluorescence; 360,000 compounds, 0.061% hits; GFP/RFP ratio change, % at 20 µM; GFP/RFP ratio fluorescence, overnight; percent of plate control window, DMSO zero;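 active = GFP/RFP ratio change of at least 30% with cell ATP level not reduced by more than half and red fluorescence within 50% of control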
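Assay system: HT1080 cells carrying an RFP-PRO-GFP reporter | Dosing: Single dose of 20 µM compound, 1% DMSO final | Incubation: Cells overnight before dosing, compound overnight, 37 °C, 5% CO2 | Evaluation: GFP/RFP fluorescence ratio | Control set: DMSO and RFP-L50D-GFP cell wells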
An asterisk follows results filed as active. Hits are enriched below; roughly 1.6% of the tested compounds scored in any of these assays.

For O=C(Nc1ccc(OC(=O)N2CCCC2)cc1)N1CCOCC1 the results were p-CIP stab down -4, SKN-1 block 38*, MsrA inh 0, MsrA act 0 and MT1-MMP act inh 5.
For CN(C)c1ccc(/C=C/[N+](=O)[O-])cc1 the results were p-CIP stab down -10, SKN-1 block 40*, MsrA inh 1, MsrA act -4 and MT1-MMP act inh 3.
CN1CC[C@@H]2CN[C@H](c3ccccc3)C[C@@H]21 was read as MsrA inh 2.
Screening CN(C)c1ccc(C=C2C(=O)NC(=O)NC2=O)cc1 returned SKN-1 block 13, MsrA inh 4, MsrA act -2 and MT1-MMP act inh 0.
Screening O=C(NCCN1CCC2(CC1)C(=O)NCN2c1ccccc1)c1ccc2ccccc2c1 returned MsrA inh 0.
For CC(C)(C)n1c(O)c(C=Nc2ccc3c(c2)CCC3)c(=O)[nH]c1=O the results were p-CIP stab down -13, SKN-1 block 27*, MsrA inh 0, MsrA act -12 and MT1-MMP act inh -6.
`C=CCNC(=S)Nc1ccc(OC(=O)Nc2ccc(Cl)c(Cl)c2)cc1` gave p-CIP stab down 2, SKN-1 block 3, MsrA inh 0, MsrA act -5 and MT1-MMP act inh 1.
`O=C(Nc1ccc(Cl)c(Cl)c1)c1ccco1` gave p-CIP stab down 5, SKN-1 block 42*, MsrA inh -1, MsrA act -2 and MT1-MMP act inh 1.
Screening CN(C)c1ccc(/C=C2/C(=O)NC(=O)N(CCc3ccc(F)cc3)C2=O)cc1 returned p-CIP stab down -20, SKN-1 block 18, MsrA inh 4, MsrA act -4 and MT1-MMP act inh -5.
O=C1NC(=S)N(C2CC2)C(=O)/C1=C/c1ccc2c(c1)CCN2CCCCl was read as p-CIP stab down -10, SKN-1 block 41*, MsrA inh 3, MsrA act -1 and MT1-MMP act inh -3.
O=C(NCCN1CCC2(CC1)C(=O)NCN2c1ccccc1)c1ccccc1F was read as MsrA inh 0.
O=C1NC(=S)N(c2ccc(F)cc2)C(=O)/C1=C/c1ccco1 was read as p-CIP stab down -10.
COc1cc(N2CCOCC2)ccc1C=C1C(=O)NC(=O)NC1=O was read as p-CIP stab down -2, SKN-1 block 20, MsrA inh 4, MsrA act -7 and MT1-MMP act inh 1.
Cc1ccc(OC(=O)N(C)C[C@H]2OCc3cnnn3CCCC(=O)N([C@@H](C)CO)C[C@@H]2C)cc1 was read as MsrA inh -1.
`CC(=O)OC1CCC2(/C=N/O)C(=CCC3C4CCC(=O)C4(C)CCC32)C1` (stereo not given) gave p-CIP stab down -2, SKN-1 block 14, MsrA inh 0, MsrA act -2 and MT1-MMP act inh 3.
For CC1(C)OC(c2ccccc2)=C/C(=C/C=C2C(=O)NC(=O)NC2=O)O1 the results were p-CIP stab down -31, SKN-1 block 46*, MsrA inh 0, MsrA act -9 and MT1-MMP act inh -126.
For CCN1C(=O)/C(=C/c2ccc3c(c2)CCN3CCCCl)C(=O)NC1=S the results were p-CIP stab down -17, SKN-1 block 23, MsrA inh 1, MsrA act -4 and MT1-MMP act inh 6.
CN1CC=C2C(C#N)=C(N)C(C#N)(C#N)C(c3ccncc3)C2C1 (stereo not given) was read as p-CIP stab down -12, SKN-1 block 40*, MsrA act -6 and MT1-MMP act inh -34.
For O=[N+]([O-])c1ccc(N(CCO)CCO)c2c1no[n+]2[O-] the results were SKN-1 block 47*, MsrA inh 1 and MsrA act 0.
Screening O=C(O)CCl returned MsrA inh 0.
O=c1[nH]c(O)c(N=Nc2cc([N+](=O)[O-])ccc2O)c(=O)[nH]1 was read as p-CIP stab down -21, SKN-1 block 50*, MsrA inh 3, MsrA act -4 and MT1-MMP act inh 58.
`O=C1NC(=S)N(c2ccc(Cl)cc2)C(=O)/C1=C/N1CCN(C(=O)c2ccco2)CC1` gave p-CIP stab down -3, SKN-1 block 44*, MsrA inh 1, MsrA act 0 and MT1-MMP act inh -12.
C/C(=C\c1ccc(N(C)C)cc1)[N+](=O)[O-] was read as p-CIP stab down -8, SKN-1 block 42*, MsrA inh 0, MsrA act -6 and MT1-MMP act inh -17.

Screening results from PubChem.
